Laboratory results from PMC11661184 (bioRxiv, 2024).

B1: Quad: hTRPA1 W1103A/V1106A/L1107A/V1110A (protein)
chain: MKRSLRKMWRPGEKKEPQGVVYEDVPDDTEDFKESLKVVFEGSAYGLQNFNKQKKLKRCDDMDTFFLHYAAAEGQIELMEKITRDSSLEVLHEMDDYGNTPLHCAVEKNQIESVKFLLSRGANPNLRNFNMMAPLHIAVQGMNNEVMKVLLEHRTIDVNLEGENGNTAVIIACTTNNSEALQILLKKGAKPCKSNKWGCFPIHQAAFSGSKECMEIILRFGEEHGYSRQLHINFMNNGKATPLHLAVQNGDLEMIKMCLDNGAQIDPVEKGRCTAIHFAATQGATEIVKLMISSYSGSVDIVNTTDGCHETMLHRASLFDHHELADYLISVGADINKIDSEGRSPLILATASASWNIVNLLLSKGAQVDIKDNFGRNFLHLTVQQPYGLKNLRPEFMQMQQIKELVMDEDNDGCTPLHYACRQGGPGSVNNLLGFNVSIHSKSKDKKSPLHFAASYGRINTCQRLLQDISDTRLLNEGDLHGMTPLHLAAKNGHDKVVQLLLKKGALFLSDHNGWTALHHASMGGYTQTMKVILDTNLKCTDRLDEDGNTALHFAAREGHAKAVALLLSHNADIVLNKQQASFLHLALHNKRKEVVLTIIRSKRWDECLKIFSHNSPGNKCPITEMIEYLPECMKVLLDFCMLHSTEDKSCRDYYIEYNFKYLQCPLEFTKKTPTQDVIYEPLTALNAMVQNNRIELLNHPVCKEYLLMKWLAYGFRAHMMNLGSYCLGLIPMTILVVNIKPGMAFNSTGIINETSDHSEILDTTNSYLIKTCMILVFLSSIFGYCKEAGQIFQQKRNYFMDISNVLEWIIYTTGIIFVLPLFVEIPAHLQWQCGAIAVYFYWMNFLLYLQRFENCGIFIVMLEVILKTLLRSTVVFIFLLLAFGLSFYILLNLQDPFSSPLLSIIQTFSMMLGDINYRESFLEPYLRNELAHPVLSFAQLVSFTIFVPIVLMNLLIGLAVGDIAEVQKHASLKRIAMQVELHTSLEKKLPLWFLRKVDQKSTIVYPNKPRSGGMLFHIFCFLFCTGEIRQEIPNADKSLEMEILKQKYRLKDLTFLLEKQHELIKLIIQKMEIISETEDDDSHCSFQDRFKKEQMEQRNSRANTAARAAKAKTHHLEP
B2: RK/AA (protein)
chain: MKRSLRKMWRPGEKKEPQGVVYEDVPDDTEDFKESLKVVFEGSAYGLQNFNKQKKLKRCDDMDTFFLHYAAAEGQIELMEKITRDSSLEVLHEMDDYGNTPLHCAVEKNQIESVKFLLSRGANPNLRNFNMMAPLHIAVQGMNNEVMKVLLEHRTIDVNLEGENGNTAVIIACTTNNSEALQILLKKGAKPCKSNKWGCFPIHQAAFSGSKECMEIILRFGEEHGYSRQLHINFMNNGKATPLHLAVQNGDLEMIKMCLDNGAQIDPVEKGRCTAIHFAATQGATEIVKLMISSYSGSVDIVNTTDGCHETMLHRASLFDHHELADYLISVGADINKIDSEGRSPLILATASASWNIVNLLLSKGAQVDIKDNFGRNFLHLTVQQPYGLKNLRPEFMQMQQIKELVMDEDNDGCTPLHYACRQGGPGSVNNLLGFNVSIHSKSKDKKSPLHFAASYGRINTCQRLLQDISDTRLLNEGDLHGMTPLHLAAKNGHDKVVQLLLKKGALFLSDHNGWTALHHASMGGYTQTMKVILDTNLKCTDRLDEDGNTALHFAAREGHAKAVALLLSHNADIVLNKQQASFLHLALHNKRKEVVLTIIRSKRWDECLKIFSHNSPGNKCPITEMIEYLPECMKVLLDFCMLHSTEDKSCRDYYIEYNFKYLQCPLEFTKKTPTQDVIYEPLTALNAMVQNNRIELLNHPVCKEYLLMKWLAYGFRAHMMNLGSYCLGLIPMTILVVNIKPGMAFNSTGIINETSDHSEILDTTNSYLIKTCMILVFLSSIFGYCKEAGQIFQQKRNYFMDISNVLEWIIYTTGIIFVLPLFVEIPAHLQWQCGAIAVYFYWMNFLLYLQRFENCGIFIVMLEVILKTLLRSTVVFIFLLLAFGLSFYILLNLQDPFSSPLLSIIQTFSMMLGDINYRESFLEPYLRNELAHPVLSFAQLVSFTIFVPIVLMNLLIGLAVGDIAEVQKHASLKRIAMQVELHTSLEKKLPLWFLRKVDQKSTIVYPNKPRSGGMLFHIFCFLFCTGEIRQEIPNADKSLEMEILKQKYRLKDLTFLLEKQHELIKLIIQKMEIISETEDDDSHCSFQDRFKKEQMEQRNSAWNTVLRAVAAKTHHLEP
B3: WT C. elegans TRPA1: WT C. elegans TRPA1, MBP-tagged (protein)
chain: MSKKSLGLDVRLELEGLISNDDTIRSEKDGRQASIFRVAELDARTEADNLRSIIHQSAREGNVNALQEALLKAPLAVNAQDGDFMTPLHYAARYGNYDAVKLLLSKNALPNTKNREGDTPLHIASKYIYGYSDICSIIDEDQADSARKYNTATKKIINALVSENAEIDPVNKYQLTPLHYAAMKSNFSALHALIKLKADVDAEDDNKMTPLLLACVHGSQEIIQELIKANSNVTKRDQRLNTVFHIVALRGEPEYLEMMMDHDPVEAIKALNLFNNEKKTPLRMAVEGNHPETLKKILQMEKKNSCKWMDREKELIHFAAEKGFLEVLKALVEAGGNKNELNEVKAVPLHVAAQMNQLEVVSYLIEEEKDNIDVVDEQGLTPLMMAVTHDSKKCVEYLIAKKANLTITDKDERTPVFIGAKFNALSSVEYILDHLRKKNKETERSALKSPTRNTLRIVSEDVRRTMVNMVDRDQNTPMHIVASNGYLEMMQLLQKHGASITQVNEDEETALHRAAIGGQTGAVRQLLEWDIRLLLMKDEMGNSALHLAARSGHDATTKVLLDNGADKEAKNSYQKTPLQVAVDSGKLETCQRLVAKGAQIESSSDTKTVLHTAAFYGNESIVRYFIAEGVTIDRRDEEGKTAFDIACENDHKDVARAFLETDQWKNLMIPCDVIPLDKHRNPVNMKRRTPFRTLLTKFPELASFVMDNCIEKSKEETDSTQSVAYNFEFLDDTYMMRCVSDDGTGEQLIGCKSAYDEDFKLEKDAQSYASNYDRVYKYHPLKLMADAEKLHLLNHPLSKALLKYKWNRLGRPMYYFALFMYLVFIVSLTQYVRHTKAPYNVWNEESYYDSEYFDENETCPQINTTKPDVVWKIIIQTLAVCQILVECFQLFQRKFAYLVNWENWIDCFIYSTALITVYDFSECSATSGVRQNWQWILAALCIFFGWINLLFMIRKMPRFGIFVVMFVDIVKTFFRFFPVFVLFIIAFSSSFYVILQNRPEFSTIFMSPLKTTVMMIGEFEFTGIFHGDETTHAEKMFGPAHTAVACALFFFFCIIMTILLMNLLVGLAVDDIKGVQEKAELKRLAMQVDLVLQIEASLHFFIQRTKKYATCRYATFPYGKLHKTGFAGWWSNFRRRFGLSVSTDPEIDEMYEREAEFTSEMTQKLQNQAAKLKNIQENIDVMYEKQVRLEAIIAKLATGLNINIELEEKDN

Tested on: CaM (Calmodulin-agarose)
Experiment: CaM-agarose pulldown of TRPA1 constructs
Format: binding
Conditions: for CaM binding at basal Ca2+ concentration: n=3 independent experiments
Outline: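 HEK293T cells were transfected with tagged TRPA1 constructs and lysed after 16-24 h in Tris pH 8.0 buffer containing 5 mM DDM and 500 µM EGTA. Free Ca²⁺ was set with CaCl₂, calculated from EGTA constants. 100 µg lysate was incubated with CaM-agarose for 1 h at 4 °C, washed, then eluted with 5 mM EGTA. Detection was by anti-FLAG or anti-MBP immunoblot, with tubulin input control. Enrichment is relative to the maximum within each replicate.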

Molecule	CaM binding at basal Ca2+ concentration	CaM binding of TRPA1 species orthologues (MBP-tagged constructs, absence or presence of Ca2+, four independent experiments)
B1	similarly ablated CaM binding	–
B2	similarly ablated CaM binding	–
B3	–	failed to bind CaM
